Reference: ChEMBL document CHEMBL1157639, “Identification of inhibitors of drug-resistant Candida albicans strains from a library of bicyclic peptidomimetic compounds” (2010)

Key:
[1] = biological target: Secreted aspartic protease 2 (Candida albicans) (UniProt P0CS83); test: Inhibition of Candida albicans SAP2 at 2 uM by spectrophotometry relative to pepstatin A
Procedure, shortened: (§1)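 Sample was mixed with 1% (w/v) BSA substrate in 50 mM sodium citrate, pH 3.2, plus SAP2 protease (1 μg/mL stock solution) and incubated 30 min at 37 °C. The reaction was stopped with 10% TCA, kept 30 min on ice, and centrifuged; supernatant A280 was read. Percent inhibition was taken from ΔOD, with control proteinase minus proteinase plus pepstatin A set as 100%.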

[2] = biological target: Secreted aspartic protease 2 (Candida albicans) (UniProt P0CS83); test: Inhibition of Candida albicans SAP2 at 10 uM by spectrophotometry relative to pepstatin A; procedure, shortened: as §1
Candida albicans [3] = test: Antifungal activity against pharmacoresistant Candida albicans AIDS68 infected in Wistar rat estrogen-dependent fungal vaginitis model assessed as fungal burden at 10 uM administered intravaginally 48 hrs after fungal infection measured on day 7 after infection; format: functional, Vagina
Procedure, shortened: (§2)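 Oophorectomized female Wistar rats (80-100 g) got 0.5 mg estradiol benzoate s.c. Six days later they were inoculated intravaginally with >10⁷ YPD-grown yeast cells (28 °C, washed, hemocytometer-counted) in 0.1 mL saline. Treatment was given intravaginally at 1, 24 and 48 h post-challenge. Burden was counted by culturing 100 μL vaginal fluid on Sabouraud-chloramphenicol (50 μg/mL) agar, as CFU/mL ×1000, through day 28.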

Candida albicans [4] = test: Antifungal activity against Candida albicans SA40 infected in Wistar rat estrogen-dependent fungal vaginitis model assessed as fungal burden at 10 uM administered intravaginally 48 hrs after fungal infection measured on day 28 after infection; format: functional, Vagina; procedure, shortened: as §2
[5] = biological target: Secreted aspartic protease 2 (Candida albicans) (UniProt P0CS83); test: Inhibition of Candida albicans SAP2 at 0.2 uM by spectrophotometry relative to pepstatin A; procedure, shortened: as §1
Candida albicans [6] = test: Antifungal activity against Candida albicans SA40 infected in Wistar rat estrogen-dependent fungal vaginitis model assessed as fungal burden at 10 uM administered intravaginally 48 hrs after fungal infection measured on day 5 after infection; format: functional, Vagina
Procedure, shortened: (§3)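 Oophorectomized female Wistar rats (80-100 g), given 0.5 mg estradiol benzoate subcutaneously, were challenged intravaginally six days later with >10⁷ YPD-grown yeast cells in 0.1 mL saline. Compound at 10 μM was instilled intravaginally at 1, 24 and 48 h post-challenge. Vaginal fluid samples (100 μL) were plated on Sabouraud agar with chloramphenicol (50 μg/mL), and burden was expressed as CFU/mL ×1000.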

Candida albicans [7] = test: Antifungal activity against Candida albicans SA40 infected in Wistar rat estrogen-dependent fungal vaginitis model assessed as fungal burden at 10 uM administered intravaginally 48 hrs after fungal infection measured on day 7 after infection; format: functional, Vagina; procedure, shortened: as §3
Candida albicans [8] = test: Antifungal activity against Candida albicans SA40 infected in Wistar rat estrogen-dependent fungal vaginitis model assessed as fungal burden at 10 uM administered intravaginally 1 hr after fungal infection measured within 1 day of infection; format: functional, Vagina; procedure, shortened: as §2
Candida albicans [9] = test: Antifungal activity against pharmacoresistant Candida albicans AIDS68 infected in Wistar rat estrogen-dependent fungal vaginitis model assessed as fungal burden at 10 uM administered intravaginally 48 hrs after fungal infection measured on day 28 after infection; format: functional, Vagina; procedure, shortened: as §2
[10] = biological target: Secreted aspartic protease 2 (Candida albicans) (UniProt P0CS83); test: Inhibition of Candida albicans SAP2 at 0.02 uM by spectrophotometry relative to pepstatin A; procedure, shortened: as §1
Candida albicans [11] = test: Antifungal activity against Candida albicans SA40 infected in Wistar rat estrogen-dependent fungal vaginitis model assessed as fungal burden at 10 uM administered intravaginally 48 hrs after fungal infection measured on day 21 after infection; format: functional, Vagina; procedure, shortened: as §3
Candida albicans [12] = test: Antifungal activity against pharmacoresistant Candida albicans AIDS68 infected in Wistar rat estrogen-dependent fungal vaginitis model assessed as fungal burden at 10 uM administered intravaginally 48 hrs after fungal infection measured on day 5 after infection; format: functional, Vagina; procedure, shortened: as §2
Candida albicans [13] = test: Antifungal activity against Candida albicans SA40 infected in Wistar rat estrogen-dependent fungal vaginitis model assessed as fungal burden at 10 uM administered intravaginally 48 hrs after fungal infection measured on day 14 after infection; format: functional, Vagina; procedure, shortened: as §3
Candida albicans [14] = test: Antifungal activity against pharmacoresistant Candida albicans AIDS68 infected in Wistar rat estrogen-dependent fungal vaginitis model assessed as fungal burden at 10 uM administered intravaginally 1 hr after fungal infection measured on day 1 after infection; format: functional, Vagina; procedure, shortened: as §2
Candida albicans [15] = test: Antifungal activity against Candida albicans SA40 infected in Wistar rat estrogen-dependent fungal vaginitis model assessed as fungal burden at 10 uM administered intravaginally 1 hr after fungal infection measured on day 1 after infection; format: functional, Vagina; procedure, shortened: as §3
Candida albicans [16] = test: Antifungal activity against pharmacoresistant Candida albicans AIDS68 infected in Wistar rat estrogen-dependent fungal vaginitis model assessed as fungal burden at 10 uM administered intravaginally 48 hrs after fungal infection measured on day 21 after infection; format: functional, Vagina; procedure, shortened: as §2
[17] = biological target: Secreted aspartic protease 2 (Candida albicans) (UniProt P0CS83); test: Inhibition of Candida albicans SAP2 at 20 uM by spectrophotometry relative to pepstatin A; procedure, shortened: as §1
Candida albicans [18] = test: Antifungal activity against pharmacoresistant Candida albicans AIDS68 infected in Wistar rat estrogen-dependent fungal vaginitis model assessed as fungal burden at 10 uM administered intravaginally 48 hrs after fungal infection measured on day 14 after infection; format: functional, Vagina; procedure, shortened: as §2
Candida albicans [19] = test: Antifungal activity against Candida albicans SA40 infected in Wistar rat estrogen-dependent fungal vaginitis model assessed as fungal burden at 10 uM administered intravaginally 24 hrs after fungal infection measured on day 2 after infection; format: functional, Vagina; procedure, shortened: as §3
Candida albicans [20] = test: Antifungal activity against pharmacoresistant Candida albicans AIDS68 infected in Wistar rat estrogen-dependent fungal vaginitis model assessed as fungal burden at 10 uM administered intravaginally 24 hrs after fungal infection measured on day 2 after infection; format: functional, Vagina; procedure, shortened: as §2
[21] = biological target: Secreted aspartic protease 2 (Candida albicans) (UniProt P0CS83); test: Inhibition of Candida albicans SAP2 at 10 uM by spectrophotometry; procedure, shortened: as §1
Candida albicans [22] = test: Antifungal activity against pharmacoresistant Candida albicans AIDS68 infected in Wistar rat estrogen-dependent fungal vaginitis model assessed as fungal burden at 10 ug administered intravaginally 48 hrs after fungal infection measured on day 5 after infection; format: functional, Vagina; procedure, shortened: as §2
Candida albicans [23] = test: Antifungal activity against Candida albicans SA40 infected in Wistar rat estrogen-dependent fungal vaginitis model assessed as fungal burden at 10 ug administered intravaginally 48 hrs after fungal infection measured on day 7 after infection; format: functional, Vagina; procedure, shortened: as §2
Candida albicans [24] = test: Antifungal activity against Candida albicans SA40 infected in Wistar rat estrogen-dependent fungal vaginitis model assessed as fungal burden at 10 ug administered intravaginally 48 hrs after fungal infection measured on day 28 after infection; format: functional, Vagina; procedure, shortened: as §2
Candida albicans [25] = test: Antifungal activity against Candida albicans SA40 infected in Wistar rat estrogen-dependent fungal vaginitis model assessed as fungal burden at 10 ug administered intravaginally 1 hr after fungal infection measured on day 1 after infection; format: functional, Vagina; procedure, shortened: as §2
Candida albicans [26] = test: Antifungal activity against pharmacoresistant Candida albicans AIDS68 infected in Wistar rat estrogen-dependent fungal vaginitis model assessed as fungal burden at 10 ug administered intravaginally 24 hrs after fungal infection measured on day 2 after infection; format: functional, Vagina; procedure, shortened: as §2
Candida albicans [27] = test: Antifungal activity against Candida albicans SA40 infected in Wistar rat estrogen-dependent fungal vaginitis model assessed as fungal burden at 10 ug administered intravaginally 1 hr after fungal infection measured within 1 day of infection; format: functional, Vagina; procedure, shortened: as §2
Candida albicans [28] = test: Antifungal activity against pharmacoresistant Candida albicans AIDS68 infected in Wistar rat estrogen-dependent fungal vaginitis model assessed as fungal burden at 10 ug administered intravaginally 1 hr after fungal infection measured on day 1 after infection; format: functional, Vagina; procedure, shortened: as §2
Candida albicans [29] = test: Antifungal activity against pharmacoresistant Candida albicans AIDS68 infected in Wistar rat estrogen-dependent fungal vaginitis model assessed as fungal burden at 10 ug administered intravaginally 48 hrs after fungal infection measured on day 14 after infection; format: functional, Vagina; procedure, shortened: as §2
Candida albicans [30] = test: Antifungal activity against Candida albicans SA40 infected in Wistar rat estrogen-dependent fungal vaginitis model assessed as fungal burden at 10 ug administered intravaginally 48 hrs after fungal infection measured on day 14 after infection; format: functional, Vagina; procedure, shortened: as §2
Candida albicans [31] = test: Antifungal activity against Candida albicans SA40 infected in Wistar rat estrogen-dependent fungal vaginitis model assessed as fungal burden at 10 ug administered intravaginally 48 hrs after fungal infection measured on day 21 after infection; format: functional, Vagina; procedure, shortened: as §2
Candida albicans [32] = test: Antifungal activity against pharmacoresistant Candida albicans AIDS68 infected in Wistar rat estrogen-dependent fungal vaginitis model assessed as fungal burden at 10 ug administered intravaginally 48 hrs after fungal infection measured on day 7 after infection; format: functional, Vagina; procedure, shortened: as §2
Candida albicans [33] = test: Antifungal activity against Candida albicans SA40 infected in Wistar rat estrogen-dependent fungal vaginitis model assessed as fungal burden at 10 ug administered intravaginally 24 hrs after fungal infection measured on day 2 after infection; format: functional, Vagina; procedure, shortened: as §2
Candida albicans [34] = test: Antifungal activity against Candida albicans SA40 infected in Wistar rat estrogen-dependent fungal vaginitis model assessed as fungal burden at 10 ug administered intravaginally 48 hrs after fungal infection measured on day 5 after infection; format: functional, Vagina; procedure, shortened: as §2
Candida albicans [35] = test: Antifungal activity against pharmacoresistant Candida albicans AIDS68 infected in Wistar rat estrogen-dependent fungal vaginitis model assessed as fungal burden at 10 ug administered intravaginally 48 hrs after fungal infection measured on day 21 after infection; format: functional, Vagina; procedure, shortened: as §2

Sequence of Secreted aspartic protease 2 (Candida albicans) (P0CS83 57-398 limits assumed): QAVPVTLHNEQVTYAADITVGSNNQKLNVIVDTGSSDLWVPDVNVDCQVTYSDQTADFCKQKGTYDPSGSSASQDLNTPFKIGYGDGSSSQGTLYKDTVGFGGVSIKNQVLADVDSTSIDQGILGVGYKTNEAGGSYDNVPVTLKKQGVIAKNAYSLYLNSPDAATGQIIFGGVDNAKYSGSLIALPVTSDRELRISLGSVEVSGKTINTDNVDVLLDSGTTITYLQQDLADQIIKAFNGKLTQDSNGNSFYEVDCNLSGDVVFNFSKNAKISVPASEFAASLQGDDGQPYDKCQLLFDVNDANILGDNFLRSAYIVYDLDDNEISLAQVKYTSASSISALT

O=C([C@@H]1O[C@H]2CN(Cc3ccccc3)C(=O)[C@@H]1O2)N1CCCCC1
inhibition [1]: 50%
inhibition [2]: 67%
Activity (Candida albicans [3]): 23.2 ×10³ CFU/ml
Activity (Candida albicans [4]): 1.2 ×10³ CFU/ml
inhibition [5]: 19%
Activity (Candida albicans [6]): 39.2 ×10³ CFU/ml
Activity (Candida albicans [7]): 30.6 ×10³ CFU/ml
Activity (Candida albicans [8]): >100 ×10³ CFU/ml
Activity (Candida albicans [9]): 0 ×10³ CFU/ml
inhibition [10]: 0%
Activity (Candida albicans [11]): 8 ×10³ CFU/ml
Activity (Candida albicans [12]): 40.6 ×10³ CFU/ml
Activity (Candida albicans [13]): 14.4 ×10³ CFU/ml
Activity (Candida albicans [14]): 71.8 ×10³ CFU/ml
Activity (Candida albicans [15]): 70 ×10³ CFU/ml
Activity (Candida albicans [16]): 3.4 ×10³ CFU/ml
inhibition [17]: 74%
Activity (Candida albicans [18]): 12.8 ×10³ CFU/ml
Activity (Candida albicans [19]): 57.6 ×10³ CFU/ml
Activity (Candida albicans [20]): 62.6 ×10³ CFU/ml

CCOC(=O)N1CCN(C(=O)[C@@H]2O[C@H]3CN(Cc4ccccc4)C(=O)[C@@H]2O3)CC1
inhibition [2]: 19%
inhibition [21]: 10%
inhibition [17]: 74%

NCCNC(=O)[C@@H]1O[C@H]2CN(Cc3ccccc3)C(=O)[C@@H]1O2
inhibition [17]: 63%

CC(C)CC(=O)N[C@H](C(=O)N[C@H](C(=O)N[C@@H](CC(C)C)[C@@H](O)CC(=O)N[C@@H](C)C(=O)N[C@@H](CC(C)C)[C@@H](O)CC(=O)O)C(C)C)C(C)C [PEPSTATIN]
Activity (Candida albicans [22]): 37.2 ×10³ CFU/ml
Activity (Candida albicans [23]): 28 ×10³ CFU/ml
Activity (Candida albicans [24]): 0 ×10³ CFU/ml
Activity (Candida albicans [25]): 56.8 ×10³ CFU/ml
Activity (Candida albicans [26]): 52 ×10³ CFU/ml
Activity (Candida albicans [27]): >100 ×10³ CFU/ml
Activity (Candida albicans [28]): 58.4 ×10³ CFU/ml
Activity (Candida albicans [29]): 19.8 ×10³ CFU/ml
Activity (Candida albicans [30]): 9.4 ×10³ CFU/ml
Activity (Candida albicans [31]): 5 ×10³ CFU/ml
Activity (Candida albicans [32]): 30 ×10³ CFU/ml
Activity (Candida albicans [33]): 51 ×10³ CFU/ml
Activity (Candida albicans [34]): 32.4 ×10³ CFU/ml
Activity (Candida albicans [35]): 3.8 ×10³ CFU/ml

O=C([C@@H]1O[C@H]2CN(Cc3ccccc3)C(=O)[C@@H]1O2)N1CCCNCC1
inhibition [2]: 19%
inhibition [21]: 10%
inhibition [17]: 63%

CC(C)C[C@@H](CO)N(Cc1ccccc1)C(=O)[C@@H]1O[C@H]2CN(Cc3ccccc3)C(=O)[C@@H]1O2
inhibition [17]: 35%

CC(C)C[C@@H](CO)NC(=O)[C@H]1OC2CN(Cc3ccccc3)C(=O)C1O2 (single isomer, unassigned)
inhibition [17]: 33%
